Records with an inconclusive call do not appear. Activity calls are given as the source filed them.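 Rule for the calls: active = compound whose replicate-averaged normalized fluorescence ratio fell more than 5 SD below the agonist-stimulated control mean; inactive = the rest, inconclusive results apart.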
biological target: Short transient receptor potential channel 6 (Mus musculus) (UniProt Q61143); experiment: TRPC6 inhibition by TRPC4 inhibitor analogs, SAR follow-up, selectivity assay for selective TRPC4 inhibitor project, HEK293 cells, membrane potential dye, single concentration (AID 492981); conditions: membrane potential dye fluorescence, at 10 µM, stronger effect = higher value
Summary of the method: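 Assay system: HEK293 cells expressing mouse TRPC6 channel; Reagent: ECmax acetylcholine; Times: 45 min dye loading, 110 s compound preincubation; Technique: kinetic fluorescence reading of membrane potential dye.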

Chain of Short transient receptor potential channel 6 (Mus musculus) (Q61143 whole entry, looked up): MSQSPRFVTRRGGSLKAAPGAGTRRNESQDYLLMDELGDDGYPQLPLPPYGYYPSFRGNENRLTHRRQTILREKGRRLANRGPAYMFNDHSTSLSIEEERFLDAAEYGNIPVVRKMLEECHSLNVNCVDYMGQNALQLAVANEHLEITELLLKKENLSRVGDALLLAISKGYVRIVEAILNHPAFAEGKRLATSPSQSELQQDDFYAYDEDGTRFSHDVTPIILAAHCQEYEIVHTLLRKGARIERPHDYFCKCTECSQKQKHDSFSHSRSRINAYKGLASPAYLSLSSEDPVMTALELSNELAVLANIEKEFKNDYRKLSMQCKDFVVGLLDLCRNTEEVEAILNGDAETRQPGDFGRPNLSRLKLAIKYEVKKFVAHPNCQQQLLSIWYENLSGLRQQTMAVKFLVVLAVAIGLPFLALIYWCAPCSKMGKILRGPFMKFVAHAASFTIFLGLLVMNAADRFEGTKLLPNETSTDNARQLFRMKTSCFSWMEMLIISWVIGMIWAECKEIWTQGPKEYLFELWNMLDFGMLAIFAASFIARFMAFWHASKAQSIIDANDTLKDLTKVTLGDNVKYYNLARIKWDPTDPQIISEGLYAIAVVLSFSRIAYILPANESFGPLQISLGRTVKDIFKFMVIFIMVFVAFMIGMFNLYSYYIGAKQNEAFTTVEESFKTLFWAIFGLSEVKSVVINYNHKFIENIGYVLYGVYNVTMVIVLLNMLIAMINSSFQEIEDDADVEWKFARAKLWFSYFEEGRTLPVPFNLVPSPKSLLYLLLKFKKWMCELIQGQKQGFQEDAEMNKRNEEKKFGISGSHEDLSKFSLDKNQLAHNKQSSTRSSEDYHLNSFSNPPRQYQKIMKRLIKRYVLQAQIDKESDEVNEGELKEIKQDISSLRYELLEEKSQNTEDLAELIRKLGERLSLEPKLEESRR

**Q.** Which inhibition does the source give for Cc1cc(N2CCN(CC3CCCO3)CC2)nc2ccccc12 (stereo not drawn) here?
**A.** The inhibition was 14.3% (inactive).

**Q.** How did the inhibition turn out when COCCN(C)c1cc(C)c2ccccc2n1 was run?
**A.** Its inhibition is 22.2% (inactive).

**Q.** Which inhibition does the source give for FC(F)(F)c1cc(N2CCCC2)nc2ccccc12 here?
**A.** The inhibition was 11.5% (inactive).

**Q.** With COc1ccc(N2CCN(c3cc(C)c4ccccc4n3)CC2)cc1 as the molecule, how does the inhibition read?
**A.** The inhibition was 15.5% (inactive).

**Q.** How did the inhibition turn out when Cc1cc(N2CCN(C)CC2)nc2ccccc12 was run?
**A.** The inhibition was 2.9% (inactive).

**Q.** With Cc1cc(N2CCNCC2)nc2ccccc12 as the molecule, how does the inhibition read?
**A.** Its inhibition is 37.2%.

**Q.** Which inhibition does the source give for Cc1cc(N2CCOc3ccccc32)nc2ccccc12 here?
**A.** Its inhibition is 13.7% (inactive).

**Q.** For Cc1cc(N2CCN(c3ncccn3)CC2)nc2ccccc12, which inhibition is on record?
**A.** Its inhibition is 6.28% (inactive).

**Q.** Which inhibition does the source give for FC(F)(F)c1cc(N2CCCCC2)nc2ccccc12 here?
**A.** Its inhibition is -6.62% (inactive).

**Q.** For Cc1cc(N2CC(C)CC(C)C2)nc2ccccc12 (stereo not drawn), which inhibition is on record?
**A.** Its inhibition is 16.4% (inactive).

**Q.** Cc1cc(N2CCC(N3CCOCC3)CC2)nc2ccccc12 was tested. Which inhibition did it give?
**A.** The inhibition was 44.8%.

**Q.** Which inhibition does the source give for Cc1ccnc(N2CCCC2)n1 here?
**A.** The inhibition was -6.71% (inactive).

**Q.** Which inhibition does the source give for Cc1ccc2nc(N3CCCCC3)cc(C)c2c1 here?
**A.** The inhibition was 37.5% (inactive).

**Q.** c1ccc(-c2cc(N3CCCC3)nc3ccccc23)cc1 was tested. Which inhibition did it give?
**A.** Its inhibition is 2.24% (inactive).

**Q.** For Cc1cc(N2CCCC(O)C2)nc2ccccc12 (stereo not drawn), which inhibition is on record?
**A.** Its inhibition is 26.7%.

**Q.** For c1ccc(-c2cc(N3CCCCC3)nc3ccccc23)cc1, which inhibition is on record?
**A.** Its inhibition is 19.4% (inactive).

**Q.** For Cc1cc(N2CCC(C)CC2)nc2ccccc12, which inhibition is on record?
**A.** Its inhibition is 13.6% (inactive).

**Q.** Cc1ccnc(N2CCCC2)c1 was tested. Which inhibition did it give?
**A.** The inhibition was -27.6% (inactive).

**Q.** Which inhibition does the source give for Cc1ccnc(N2CCCCC2)c1 here?
**A.** Its inhibition is -2.93% (inactive).

**Q.** Cc1ccnc(N2CCCCC2)n1 was tested. Which inhibition did it give?
**A.** Its inhibition is -9.81% (inactive).

**Q.** Which inhibition does the source give for COc1ccccc1N1CCN(c2cc(C)c3ccccc3n2)CC1 here?
**A.** Its inhibition is 11.7% (inactive).

**Q.** For Cc1cc(N2CCCCC2)nc2ccccc12, which inhibition is on record?
**A.** Its inhibition is 42.7%.

**Q.** For Cc1cc(N2CCCCC2)nc2c(C)cccc12, which inhibition is on record?
**A.** The inhibition was 3.23% (inactive).

**Q.** With Cc1cc(N2CCCC2)nc2c(C)cccc12 as the molecule, how does the inhibition read?
**A.** Its inhibition is 33.9% (inactive).

**Q.** With Cc1cc(N2CCCC2)nc2ccccc12 as the molecule, how does the inhibition read?
**A.** The inhibition was 57.9%.

**Q.** Cc1cc(N2CCOCC2)nc2ccccc12 was tested. Which inhibition did it give?
**A.** The inhibition was 2.35% (inactive).

**Q.** With Cc1cc(N2CCCCC2)nc2ccc(F)cc12 as the molecule, how does the inhibition read?
**A.** The inhibition was 3.78% (inactive).

**Q.** With Cc1cc(N2CCC[C@@H]2C)nc2ccccc12 as the molecule, how does the inhibition read?
**A.** The inhibition was 47.6%.

**Q.** Which inhibition does the source give for Cc1cc(N2CCN(c3ccccc3C#N)CC2)nc2ccccc12 here?
**A.** The inhibition was 0.71% (inactive).

**Q.** How did the inhibition turn out when CCc1ccc2nc(N3CCCCC3)cc(C)c2c1 was run?
**A.** Its inhibition is 13.6% (inactive).

**Q.** With Cc1cc(N(C)CCN(C)C)nc2ccccc12 as the molecule, how does the inhibition read?
**A.** The inhibition was 18.1% (inactive).

**Q.** How did the inhibition turn out when CCN(CC)c1cc(C)c2ccccc2n1 was run?
**A.** Its inhibition is 9.79% (inactive).

**Q.** For Cc1cc(N2CCN(c3ccncc3)CC2)nc2ccccc12, which inhibition is on record?
**A.** The inhibition was 61.2%.
